In ChEMBL document CHEMBL3585272, “Syntheses and Antibacterial Activity of N-Acylated Ciprofloxacin Derivatives Based on the Trimethyl Lock” (ACS Med Chem Lett, 2015):
Values after ≈ are worked out from the molar mass of the structure shown.

Key:
Escherichia coli [1] = test: Antibacterial activity against Escherichia coli DC0 by broth microdilution method; format: functional
How it was run: (§1)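 Broth microdilution in Mueller-Hinton broth No.2 (MHII) following CLSI guidelines. The MIC (μM) was read by visual end point. Each compound was tested in triplicate.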

Pseudomonas aeruginosa [2] = test: Antibacterial activity against wild type Pseudomonas aeruginosa K799 by broth microdilution method; format: functional; how it was run: as §1
Escherichia coli [3] = test: Antibacterial activity against Escherichia coli DC2 at 0.1 mM incubated for 24 hrs at 37 degC by agar diffusion assay; format: functional; conditions: DC2, 24 h, read-out: DIZ
How it was run: (§2)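 Agar well diffusion. 50 μL of a 0.1 mM solution in 1:9 DMSO/MeOH was added to 9 mm wells in Standard I nutrient agar or Mueller Hinton II agar. Plates were incubated at 37 °C for 24 h, or 44 h for M. vaccae, then inhibition zones were read. Unclear zones were scored separately.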

Micrococcus luteus [4] = test: Antibacterial activity against Micrococcus luteus ATCC 10240 at 0.1 mM incubated for 24 hrs at 37 degC by agar diffusion assay; format: functional; conditions: ATCC 10240, 24 h, read-out: DIZ; how it was run: as §2
Pseudomonas aeruginosa [5] = test: Antibacterial activity against wild type Pseudomonas aeruginosa K799 at 0.1 mM incubated for 24 hrs at 37 degC by agar diffusion assay; format: functional; conditions: K799, 24 h, read-out: DIZ; how it was run: as §2
Escherichia coli [6] = test: Antibacterial activity against Escherichia coli X580 at 0.1 mM incubated for 24 hrs at 37 degC by agar diffusion assay; format: functional; conditions: X580, 24 h, read-out: DIZ; how it was run: as §2
Pseudomonas aeruginosa [7] = test: Antibacterial activity against Pseudomonas aeruginosa K799/61 assessed as unclear inhibition zone or inhibition zone with many colonies at 0.1 mM incubated for 24 hrs at 37 degC by agar diffusion assay; format: functional; conditions: K799/61, 24 h, read-out: DIZ; how it was run: as §2
Bacillus subtilis [8] = test: Antibacterial activity against Bacillus subtilis ATCC 6633 by broth microdilution method; format: functional; how it was run: as §1
Bacillus subtilis [9] = test: Antibacterial activity against Bacillus subtilis ATCC 6633 at 0.1 mM incubated for 24 hrs at 37 degC by agar diffusion assay; format: functional; conditions: ATCC 6633, 24 h, read-out: DIZ; how it was run: as §2
Mycolicibacterium vaccae [10] = test: Antibacterial activity against Mycobacterium vaccae IMET10670 assessed as unclear inhibition zone or inhibition zone with many colonies at 0.1 mM incubated for 44 hrs at 37 degC by agar diffusion assay; format: functional; conditions: IMET10670, 44 h, read-out: DIZ; how it was run: as §2
Staphylococcus aureus [11] = test: Antibacterial activity against Staphylococcus aureus SG511 at 0.1 mM incubated for 24 hrs at 37 degC by agar diffusion assay; format: functional; conditions: SG511, 24 h, read-out: DIZ; how it was run: as §2
Mycolicibacterium vaccae [12] = test: Antibacterial activity against Mycobacterium vaccae IMET10670 by broth microdilution method; format: functional; how it was run: as §1
Pseudomonas aeruginosa [13] = test: Antibacterial activity against Pseudomonas aeruginosa K799/61 by broth microdilution method; format: functional; how it was run: as §1
Staphylococcus aureus [14] = test: Antibacterial activity against Staphylococcus aureus SG511 by broth microdilution method; format: functional; how it was run: as §1
Mycolicibacterium vaccae [15] = test: Antibacterial activity against Mycobacterium vaccae IMET10670 at 0.1 mM incubated for 44 hrs at 37 degC by agar diffusion assay; format: functional; conditions: IMET10670, 44 h, read-out: DIZ; how it was run: as §2
Acinetobacter baumannii [16] = test: Antibacterial activity against Acinetobacter baumannii ATCC 17961 at 0.1 mM incubated for 24 hrs at 37 degC by agar diffusion assay; format: functional; conditions: ATCC 17961, 24 h, read-out: DIZ; how it was run: as §2
Pseudomonas aeruginosa [17] = test: Antibacterial activity against wild type Pseudomonas aeruginosa K799 assessed as unclear inhibition zone or inhibition zone with many colonies at 0.1 mM incubated for 24 hrs at 37 degC by agar diffusion assay; format: functional; conditions: K799, 24 h, read-out: DIZ; how it was run: as §2
Escherichia coli [18] = test: Antibacterial activity against Escherichia coli DC0 at 0.1 mM incubated for 24 hrs at 37 degC by agar diffusion assay; format: functional; conditions: DC0, 24 h, read-out: DIZ; how it was run: as §2
Pseudomonas aeruginosa [19] = test: Antibacterial activity against Pseudomonas aeruginosa K799/61 at 0.1 mM incubated for 24 hrs at 37 degC by agar diffusion assay; format: functional; conditions: K799/61, 24 h, read-out: DIZ; how it was run: as §2
Acinetobacter baumannii [20] = test: Antibacterial activity against Acinetobacter baumannii ATCC 17961 assessed as unclear inhibition zone or inhibition zone with many colonies at 0.1 mM incubated for 24 hrs at 37 degC by agar diffusion assay; format: functional; conditions: ATCC 17961, 24 h, read-out: DIZ; how it was run: as §2
Acinetobacter baumannii [21] = test: Antibacterial activity against Acinetobacter baumannii ATCC 17961 by broth microdilution method; format: functional; how it was run: as §1
Micrococcus luteus [22] = test: Antibacterial activity against Micrococcus luteus ATCC 10240 by broth microdilution method; format: functional; how it was run: as §1
Escherichia coli [23] = test: Antibacterial activity against Escherichia coli DC2 by broth microdilution method; format: functional; how it was run: as §1
Escherichia coli [24] = test: Antibacterial activity against Escherichia coli X580 assessed as unclear inhibition zone or inhibition zone with many colonies at 0.1 mM incubated for 24 hrs at 37 degC by agar diffusion assay; format: functional; conditions: X580, 24 h, read-out: DIZ; how it was run: as §2
Escherichia coli [25] = test: Antibacterial activity against Escherichia coli DC0 assessed as unclear inhibition zone or inhibition zone with many colonies at 0.1 mM incubated for 24 hrs at 37 degC by agar diffusion assay; format: functional; conditions: DC0, 24 h, read-out: DIZ; how it was run: as §2
Escherichia coli [26] = test: Antibacterial activity against Escherichia coli DC0 at 5 ug/ml incubated for 24 hrs at 37 degC by agar diffusion assay; conditions: DC0, 24 h, read-out: DIZ
Micrococcus luteus [27] = test: Antibacterial activity against Micrococcus luteus ATCC 10240 at 5 ug/ml incubated for 24 hrs at 37 degC by agar diffusion assay; format: functional; conditions: ATCC 10240, 24 h, read-out: DIZ
How it was run: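 Agar well diffusion: the drug was dissolved in water and added to 9 mm wells cut in Standard I Nutrient Agar or Mueller Hinton II agar seeded with the strain. Inhibition zone diameters were read after 24 h at 37 °C. Zones were scored as very unclear where the zone boundary was indistinct.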

Mycolicibacterium vaccae [28] = test: Antibacterial activity against Mycobacterium vaccae IMET10670 at 5 ug/ml incubated for 44 hrs at 37 degC by agar diffusion assay; format: functional; conditions: IMET10670, 44 h, read-out: DIZ
How it was run: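 Agar well diffusion with the sample in H2O at 5 μg/mL. 50 μL was added to 9 mm wells in nutrient or Mueller Hinton II agar. Plates were incubated at 37 °C for 24 h, or 44 h for M. vaccae, and inhibition zones were read.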

Pseudomonas aeruginosa [29] = test: microbe, parasite or virus in culture; conditions: K799, 24 h, read-out: DIZ
Pseudomonas aeruginosa [30] = test: microbe, parasite or virus in culture; conditions: K799/61, 24 h, read-out: DIZ
Staphylococcus aureus [31] = test: Antibacterial activity against Staphylococcus aureus SG511 at 5 ug/ml incubated for 24 hrs at 37 degC by agar diffusion assay; conditions: SG511, 24 h, read-out: DIZ
Bacillus subtilis [32] = test: microbe, parasite or virus in culture; conditions: ATCC 6633, 24 h, read-out: DIZ
Pseudomonas aeruginosa [33] = test: microbe, parasite or virus in culture; conditions: K799/61, 24 h, read-out: DIZ; remark: listed apart in the source
Acinetobacter baumannii [34] = test: microbe, parasite or virus in culture; conditions: ATCC 17961, 24 h, read-out: DIZ
Bacillus subtilis [35] = test: microbe, parasite or virus in culture; conditions: ATCC 6633, 24 h, read-out: DIZ; remark: listed apart in the source
Acinetobacter baumannii [36] = test: microbe, parasite or virus in culture; conditions: ATCC 17961, 24 h, read-out: DIZ; remark: listed apart in the source
[37] = Retention time of the compound in presence of methyl mercaptoacetate in CH3CN/PBS solution at 37 degC incubated for 3 hrs by HPLC method; format: physicochemical; conditions: buffer

SMILES	MIC (Escherichia coli [1])	MIC (Pseudomonas aeruginosa [2])	zone of inhibition at 100 µM (Escherichia coli [3])	zone of inhibition at 100 µM (Micrococcus luteus [4])	zone of inhibition at 100 µM (Pseudomonas aeruginosa [5])	zone of inhibition at 100 µM (Escherichia coli [6])	zone of inhibition at 100 µM (Pseudomonas aeruginosa [7])	MIC (Bacillus subtilis [8])	zone of inhibition at 100 µM (Bacillus subtilis [9])	zone of inhibition at 100 µM (Staphylococcus aureus [11])	MIC (Mycolicibacterium vaccae [12])	MIC (Pseudomonas aeruginosa [13])	MIC (Staphylococcus aureus [14])	zone of inhibition at 100 µM (Mycolicibacterium vaccae [15])	zone of inhibition at 100 µM (Acinetobacter baumannii [16])	zone of inhibition at 100 µM (Pseudomonas aeruginosa [17])	zone of inhibition at 100 µM (Escherichia coli [18])	MIC (Acinetobacter baumannii [21])	MIC (Micrococcus luteus [22])	MIC (Escherichia coli [23])	other results
CC1=C(N)C(=O)C(C(C)(C)CC(=O)N2CCN(c3cc4c(cc3F)c(=O)c(C(=O)O)cn4C3CC3)CC2)=C(C)C1=O	25 µM (≈ 14.1 µg/mL)	2.5 µM (≈ 1.41 µg/mL)	23 mm	17 mm	22 mm	31 mm	35 mm	< 0.05 µM	36 mm	31 mm	2 µM (≈ 1.13 µg/mL)	5 µM (≈ 2.82 µg/mL)	< 0.05 µM	24 mm	24 mm	32 mm	16 mm	0.6 µM (≈ 0.339 µg/mL)	12.5 µM (≈ 7.06 µg/mL)	12.5 µM (≈ 7.06 µg/mL)	zone of inhibition at 100 µM (Mycolicibacterium vaccae [10]): 30 mm; zone of inhibition at 100 µM (Pseudomonas aeruginosa [19]): 31 mm; zone of inhibition at 100 µM (Acinetobacter baumannii [20]): 30 mm; zone of inhibition at 100 µM (Escherichia coli [24]): 37 mm; zone of inhibition at 100 µM (Escherichia coli [25]): 23 mm
O=C(O)c1cn(C2CC2)c2cc(N3CCNCC3)c(F)cc2c1=O [CIPROFLOXACIN]	0.47 µM (≈ 0.156 µg/mL)	0.47 µM (≈ 0.156 µg/mL)	–	–	–	–	–	0.03 µM (≈ 0.00994 µg/mL)	–	–	0.47 µM (≈ 0.156 µg/mL)	0.24 µM (≈ 0.0795 µg/mL)	0.47 µM (≈ 0.156 µg/mL)	–	–	–	–	0.24 µM (≈ 0.0795 µg/mL)	8 µM (≈ 2.65 µg/mL)	0.24 µM (≈ 0.0795 µg/mL)	zone of inhibition at 5 µg/mL (Escherichia coli [26]): 18 mm; zone of inhibition at 5 µg/mL (Micrococcus luteus [27]): 0 mm; zone of inhibition at 5 µg/mL (Mycolicibacterium vaccae [28]): 23 mm; zone of inhibition at 1.66 µg/mL (Pseudomonas aeruginosa [29]): 15 mm; zone of inhibition at 1.66 µg/mL (Pseudomonas aeruginosa [30]): 19 mm; zone of inhibition at 5 µg/mL (Staphylococcus aureus [31]): 21 mm; zone of inhibition at 1.66 µg/mL (Bacillus subtilis [32]): 24 mm; zone of inhibition at 1.66 µg/mL (Pseudomonas aeruginosa [33]): 24 mm; zone of inhibition at 5 µg/mL (Acinetobacter baumannii [34]): 18 mm; zone of inhibition at 1.66 µg/mL (Bacillus subtilis [35]): 20 mm; zone of inhibition at 5 µg/mL (Acinetobacter baumannii [36]): 21 mm
CC1=CC(=O)C(C(C)(C)CC(=O)N2CCN(c3ccccc3)CC2)=C(C)C1=O	–	–	–	–	–	–	–	–	–	–	–	–	–	–	–	–	–	–	–	–	Retention_time [37]: 11.1 min
CC(C)(C)CC(=O)N1CCN(c2cc3c(cc2F)c(=O)c(C(=O)O)cn3C2CC2)CC1	> 100 µM	> 100 µM	–	–	–	–	–	< 0.05 µM	–	–	2 µM (≈ 0.859 µg/mL)	> 100 µM	0.4 µM (≈ 0.172 µg/mL)	–	–	–	–	25 µM (≈ 10.7 µg/mL)	12.5 µM (≈ 5.37 µg/mL)	100 µM (≈ 42.9 µg/mL)	–
CC1=C(Br)C(=O)C(C(C)(C)CC(=O)N2CCN(c3cc4c(cc3F)c(=O)c(C(=O)O)cn4C3CC3)CC2)=C(C)C1=O	12.5 µM (≈ 7.86 µg/mL)	5 µM (≈ 3.14 µg/mL)	24 mm	19 mm	29 mm	33 mm	38 mm	< 0.05 µM	35 mm	25 mm	2 µM (≈ 1.26 µg/mL)	2.5 µM (≈ 1.57 µg/mL)	0.1 µM (≈ 0.0628 µg/mL)	37 mm	18 mm	35 mm	17 mm	0.78 µM (≈ 0.49 µg/mL)	1.56 µM (≈ 0.98 µg/mL)	8.33 µM (≈ 5.24 µg/mL)	zone of inhibition at 100 µM (Pseudomonas aeruginosa [19]): 29 mm; zone of inhibition at 100 µM (Acinetobacter baumannii [20]): 23 mm; zone of inhibition at 100 µM (Escherichia coli [24]): 40 mm; zone of inhibition at 100 µM (Escherichia coli [25]): 21 mm
CC(C)(C)OC(=O)N1CCN(c2cc3c(cc2F)c(=O)c(C(=O)O)cn3C2CC2)CC1	> 100 µM	> 100 µM	–	–	–	–	–	< 0.05 µM	–	–	2 µM (≈ 0.863 µg/mL)	> 100 µM	0.4 µM (≈ 0.173 µg/mL)	–	–	–	–	> 100 µM	> 100 µM	> 100 µM	–
